# Yeast lifespan up: extends the lifespan of yeast. S. cerevisiae growth with nicotinamide, OD615; deaD strain in restrictive glucose medium. inhibition of the nicotinamide effect, % at 10 µM. 130,000 tested, 0.68% active;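 active = inhibition above a set limit, placed 3 SD over the median of all compounds, cut at about 26% in these data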;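 also: 0% = nicotinamide-treated wells and 100% = cells grown without nicotinamide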
#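 Buffer or medium: CSMM-D glucose medium, restrictive; test system: modified budding yeast, DeaD strain; compound: single dose 10 µM compound, 0.25% DMSO; schedule: culture preincubation 4 h, compound exposure 48 h, both 30 °C; detection: optical density (absorbance) at 615 nm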
# RAM inhibit: blocks the yeast RAM network | 190,000 tested, 1.8% active | inhibition, % at 50 µM | S. cerevisiae dse1pr::URA3 reporter, 5-FOA growth OD615, 2 d; analog-sensitive cbk1-as2 kinase mutant strain | AID 868;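 active = inhibition above a set limit, 3 SD over mean compound inhibition, cut at about 8.4% in these data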;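 also: 0% = DMSO-only wells with no growth and 100% = 10 µM 1-NA-PP1 full growth; inhibition rescues growth on 5-FOA so higher OD means more RAM inhibition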
# Cl transport mod: modulates chloride dependent transport by human KCC2. Q9H2X9. KCC2 cells, thallium flux FluoZin-2 fluorescence. B-score of Tl+ flux slope (higher = more flux/activation; lower = inhibition) at 10 µM. 190,000 tested, 2.2% active;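 active = thallium flux slope and its plate-corrected score both differing from the plate sample mean at a set confidence after two filtering rounds, in either direction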;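 also: slope of fluorescence scaled to starting intensity during 10 to 20 s after thallium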
# WT yeast gro inh: growth inhibition of WT yeast, mitochondrial fusion screen | mitochondrial fusion phenotypic screen, WT strain | inhibition, % at 10 µM | 190,000 tested, 2.1% active; in the data active = inhibition above about 58%; tested in S. cerevisiae
# BB579 growth dn: chemicals that inhibit yeast BB579 growth in restrictive medium (lifespan-shortening candidates); S. cerevisiae BB579 growth, OD615, 48 h; inhibition, % at 10 µM; 140,000 tested, 0.51% active; AID 804;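 active = inhibition above a set limit, 3 SD over the mean compound inhibition, cut at about 44% in these data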
#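 Test system: Saccharomyces cerevisiae DeaD strain BB579, replicative lifespan model yeast | Buffer or medium: Restrictive CSMM-D medium | Doses: One dose, 10 µM compound with 0.25% DMSO | Incubation: 48 h exposure, 30 °C | Detection: Culture absorbance at 615 nm | Control set: Amphotericin B at 10 µg/mL as positive control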
# KCC2 sec1: KCC2 (human) modulation, secondary assay | shares compounds with Cl transport mod | normalised thallium flux (F/F0 slope) at 10 µM | 3,700 tested, 15% active | AID 1713 | HEK293-KCC2, thallium flux, FluoZin2 fluorescence; hits give high values;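 active = thallium flux slope above the same plate's solvent-only control mean plus 3 SD; inconclusive = the two replicate wells disagree; inactive = no significant difference from solvent-only control wells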
# KCC2 bumet counter: thallium flux persisting under bumetanide in KCC2 cells, counter-screen secondary assay | AID 1714 | normalized thallium flux at 10 µM | HEK293-KCC2 + bumetanide/ouabain, thallium flux FluoZin2; hits give high values | 3,700 tested, 49% active | shares compounds with Cl transport mod;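 active = thallium entry rate above the same plate's blocked-transporter control wells by more than 3 SD; inconclusive = the two repeat wells disagree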;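 also: raw slope of fluorescence over initial fluorescence between 10 and 20 s after thallium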
# KCC2 secondary2: confirmation of human KCC2 transport modulators | 3,700 tested, 23% active | shares compounds with Cl transport mod | HEK293-KCC2, thallium flux FluoZin2 fluorescence; actives lie on both sides; F/F0 rise rate, 10–20 s post-thallium | normalized thallium flux at 10 µM;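 active = thallium flux slope more than 3 SD above or below the plate's solvent-only control mean, mostly below; inconclusive = the two repeat wells disagreed; inactive = no significant shift from solvent-only controls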;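 also: raw slope with 0.1% DMSO as baseline and bumetanide as block control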
# HEK293 Tl flux: parental HEK flux effect, counter-screen; shares compounds with Cl transport mod; HEK293 parental cells, thallium flux FluoZin2, ouabain; baseline-ratio fluorescence slope, 10–20 s after thallium; thallium flux rate (normalised fluorescence) at 10 µM; 3,700 tested, 46% active; AID 1716;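 active = thallium flux rate significantly above the same plate's solvent-only control wells, beyond their mean plus 3 SD; inconclusive = the two replicate wells gave conflicting results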
# KCC2 retest ouab: confirmation of human KCC2 modulators with ouabain; shares compounds with Cl transport mod; HEK293-KCC2, thallium flux FluoZin2 fluorescence; bidirectional: low = inhibitor, high = activator; raw Tl+ flux slope (below DMSO = inhibition, above = activation) at 10 µM; 3,700 tested, 48% active;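 active = thallium flux slope beyond 3 SD from same-plate DMSO control mean in most replicates, usually higher, sometimes lower; inconclusive = repeat tests gave conflicting results; inactive = no significant difference from controls in most replicates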;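 also: slope of initial-normalized fluorescence between seconds 10 and 20 after thallium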
# HEK counter2: counter-screen for KCC2 modulators: effect in parental HEK293 cells; shares compounds with Cl transport mod; thallium flux FluoZin-2 fluorescence slope; thallium flux slope at 10 µM; 3,700 tested, 33% active; AID 1718;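 active = thallium flux slope above the same plate's solvent-control mean plus 3 SD in both duplicate wells; inconclusive = duplicate wells that disagreed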;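 also: run without ouabain in cells lacking the KCC2 cotransporter; slope of fluorescence scaled to its starting value between 10 and 20 s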
# * hit, by the source's call; ? = inconclusive; nt = not tested or not shown. This is a sample that favours compounds with a hit; in the whole collection about 5.5% have one here.
SMILES,Yeast lifespan up,RAM inhibit,Cl transport mod,WT yeast gro inh,BB579 growth dn,KCC2 sec1,KCC2 bumet counter,KCC2 secondary2,HEK293 Tl flux,KCC2 retest ouab,HEK counter2
CCCn1c2c(c(O)c(C(=O)NC)c1=O)CCCC2,-17.5,-0.3,nt,23.4,-43.1,nt,nt,nt,nt,nt,nt
Cc1ccc(-n2c(CNc3ccc(C)c(Cl)c3)n[nH]c2=S)cc1,nt,4.6,3.46*,54.2,nt,0.00938,0.0844*,0.0319,0.0111*,0.0277,?
CCN(CC)c1ccc(C(=O)Nc2cccc(F)c2)cc1,12.0,0.0,-3.3*,5.5,-4.8,0.0185,0.00384,0.0269,?,0.0135,0.00943
O=C1OC(c2cccs2)=N/C1=C\c1ccc(-c2ccccc2Cl)o1,-5.1,1.0,nt,-6.1,-19.0,0.00589,0.00448,0.0282,0.00489*,?,0.00883
O=C(CSc1nc2cc(Cl)ccc2c(=O)n1Cc1ccco1)Nc1ccc(S(=O)(=O)N2CCOCC2)cc1,3.4,9.1*,4.36*,-8.7,-44.0,0.00735,0.0141*,0.0339,0.0185*,?,0.0152*
CCOc1ccc(NC(=S)NNC(=O)c2cc(Br)ccc2Cl)cc1,nt,1.5,8.52*,-15.5,nt,0.0096,0.0413*,0.0344,?,0.0345*,0.013
COC(=O)c1sccc1NC(=O)CSc1ccccc1NS(=O)(=O)c1ccc(Br)cc1,-7.4,3.7,3.53*,5.5,-25.4,0.00826,0.0128*,0.0367,0.0157*,0.0237,0.0126*
Cc1cccc(-c2c3c(=O)n(C)c(=O)n(C)c3c3cccnn23)c1,-8.3,1.3,-0.00181,7.9,-49.9,nt,nt,nt,nt,nt,nt
CCOc1ccc(CC(=N)C2=C(O)CC(C)(C)CC2=O)cc1OCC,2.0,0.7,-4.29*,-5.9,-17.6,0.00753,0.00526,0.0306,0.00636,0.0204,?
COCCCn1c(C)csc1=Nc1cccnc1,0.2,0.4,0.226,-7.3,-26.6,nt,nt,nt,nt,nt,nt
COC(=O)C1CCN(Cc2cn(-c3ccccc3)nc2-c2ccc3c(c2)OCO3)CC1,nt,0.7,-5.83*,23.1,nt,0.00988,0.00585,0.0328,0.00796,0.0218,0.0105
O=[N+]([O-])c1ccccc1Sc1nccn1Cc1ccccc1,-3.8,1.5,-4.18*,5.4,-4.1,0.00678,0.0046,0.0326,?,0.0135*,0.0107
Cc1oc(-c2ccc3c(c2)OCCO3)cc1C(=O)NCC(=O)O,nt,1.5,0.191,-1.2,nt,nt,nt,nt,nt,nt,nt
COCCN1C(=O)N[C@@H](c2ccccc2)C(C(C)=O)=C1C,2.4,1.7,1.44,9.5,-36.2,nt,nt,nt,nt,nt,nt
CCCN1C=CC(=CC=C(C#N)C#N)C=C1,nt,nt,-7.81*,nt,nt,0.00215*,-0.00144*,0.0233*,?,0.00659*,?
O=C(c1ccc([N+](=O)[O-])c(CS(=O)(=O)c2ccc(Cl)cc2)c1)N1CCCC1,nt,-0.6,0.784,-0.2,nt,nt,nt,nt,nt,nt,nt
CCCCCCC(=O)N/N=C/c1ccc(Br)cc1,-3.4,1.7,-0.0585,-12.9,-41.4,nt,nt,nt,nt,nt,nt
O=C(O)COCC(=O)Nc1ccc(-n2cnnn2)cc1,nt,0.0,0.807,14.2,nt,nt,nt,nt,nt,nt,nt
Cc1ccc(C(C(=O)Nc2ccc3c(c2)OCO3)N(C)C(=O)Cc2c[nH]c3ccccc23)cc1 (stereo not drawn),1.0,5.0,-0.106,29.7,-38.8,nt,nt,nt,nt,nt,nt
COCCNC(=S)N/N=C(\C)c1cccc(C(F)(F)F)c1,nt,0.9,5.79*,-6.2,nt,0.0166,0.02*,0.0302,0.0124*,0.0186,0.0149*
Cc1ccc(C(=O)NC(=S)NCc2ccco2)cc1,nt,-1.6,18.7*,9.2,nt,0.014*,0.0221*,0.0347,0.0266*,0.0286*,0.0156*
CCc1ccc(OCc2n[nH]c(=S)n2Cc2ccccc2)cc1,nt,1.2,14.9*,65.0*,nt,0.00954,0.0358*,0.0302,0.015*,?,0.011*
COc1cc(/C=C2\SC(=O)NC2=O)ccc1Oc1ccc([N+](=O)[O-])cc1[N+](=O)[O-],nt,5.2,-4.19*,18.5,nt,0.00745,0.0101*,0.0282,0.00715,0.0182,0.0115
Cc1c(C(=O)NCc2ccccn2)oc2ccc(S(=O)(=O)N3CCOCC3)cc12,1.0,-1.0,5.2*,4.0,-15.6,0.00524,?,?,0.00787,0.0194,0.0109
O=C(NCC1COc2ccccc2O1)c1ccc(NC(=O)c2ccco2)cc1 (stereo not drawn),-16.8,1.9,0.107,-16.8,-43.6,nt,nt,nt,nt,nt,nt
COC(=O)[C@H](Cc1ccccc1)NC(=O)O[C@@H]1C(=O)c2cc(Br)ccc2O[C@H]1c1cccc(OC)c1,4.6,6.0,0.0403,11.6,-38.2,nt,nt,nt,nt,nt,nt

# Source: PubChem BioAssay
